Measured values from different studies.
Compare with care: the assays were run in different laboratories.
Observed: cell growth or viability

| SMILES | cell line | method | time | IC50 |
| --- | --- | --- | --- | --- |
| Cc1ccc(S(=O)(=O)n2cc(/C=N/NC(=O)Cc3cc(F)cc(F)c3)c3ccccc32)cc1 | MCF-10A | MTT | 48 h | > 50 µM |
| O=c1cc(OCc2cc(-c3ccccc3)no2)c2ccccc2o1 | K562 | MTS | 72 h | > 100 µM |
| CC(C)=CCc1ncc(/C=C2\NC(=O)[C@H](C(C)C)NC2=O)[nH]1 | NCI-H446 | SRB |  | > 15 µM |
| CC(=O)O[C@@]12CO[C@@H]1C[C@H](O)[C@@]1(C)C(=O)[C@H](O)C3=C(C)[C@@H](OC(=O)[C@H](O)[C@@H](NC(=O)OC(C)(C)C)c4ccccc4)C[C@@](O)([C@@H](OC(=O)c4ccccc4)[C@H]21)C3(C)C | MCF-10A | MTT | 48 h | > 100 µM |
| COc1cccc2c1C(=O)c1c(O)c3c(c(O)c1C2=O)C[C@@](O)(C(=O)CO)C[C@@H]3O[C@H]1C[C@H](N)[C@H](O)[C@H](C)O1 | NCI-H446 |  | 96 h | 0.0365 µM |
| O=C1C(=O)N(CCn2ncc3c(=O)[nH]cnc32)c2ccc(Cl)cc21 | BALB/3T3 clone A31 | SRB | 72 h | 11.4 µg/mL |
| Nc1nnc(-c2ccccc2O)cc1N1CC2CCC(C1)N2c1ccnc(F)c1 | VCaP | ATP luminescence | 7 days | > 1 µM |
| Cc1ccc(S(=O)(=O)n2cc(/C=N/NC(=O)c3ccco3)c3ccccc32)cc1 | MCF-10A | MTT | 48 h | > 50 µM |
| CC(=O)c1ccc2cc(S(=O)(=O)Nc3ccccn3)ccc2c1 | MDCK | neutral red | 48 h | 88.8 µM |
| CC(C)[C@@H](C)NC(=O)c1cc(-c2cc3ccccc3n2C)cc(C(=O)NCCc2ccccn2)n1 | JHH7 | CCK-8 |  | 25.3 µM |
| Cc1ccc(S(=O)(=O)n2cc(/C=N/NC(=O)c3cccnc3)c3ccccc32)cc1 | MCF-10A | MTT | 48 h | > 50 µM |
| Nc1ncnc2c1ncn2CCN1C(=O)C(=O)c2cc(F)ccc21 | BALB/3T3 clone A31 | SRB | 72 h | 47.2 µg/mL |
| CCOC(=O)c1c(C)nc2ccc(-c3cccc(F)c3)cc2c1O | MCF-10A | MTT | 48 h | ≥ 100 µM |
| CC(=O)c1ccc2cc(S(=O)(=O)Nc3cccnc3)ccc2c1 | MDCK | neutral red | 48 h | 20.7 µM |
| Cc1ccc(S(=O)(=O)n2cc(/C=N/NC(=O)c3ccccc3C)c3ccccc32)cc1 | MCF-10A | MTT | 48 h | > 50 µM |
| FC(F)(F)c1cc(OCc2cc(-c3ccc(Cl)cc3Cl)no2)c2ccccc2n1 | K562 | MTS | 72 h | > 100 µM |

| SMILES | cell line | method | time | IC50 |
| --- | --- | --- | --- | --- |
| Nc1ccn([C@@H]2O[C@H](CO)[C@@H](O)C2(F)F)c(=O)n1 | 4T1 | MTT | 48 h | 3.37 µg/mL |
| Clc1ccc(-c2cc(CNc3cccc4cccnc34)on2)c(Cl)c1 | K562 | MTS | 72 h | 33 µM |
| C=CC(C)(C)c1[nH]cnc1/C=C1/NC(=O)[C@H](C(C)C)NC1=O | NCI-H446 | SRB |  | 2 µM |
| COc1ccc2c(c1)C(=O)C(=O)N2CCn1cnc2c(N)ncnc21 | BALB/3T3 clone A31 | SRB | 72 h | 55.3 µg/mL |
| Cc1ccc(S(=O)(=O)n2cc(/C=N/NC(=O)c3ccccc3Br)c3ccccc32)cc1 | MCF-10A | MTT | 48 h | > 50 µM |
| CC(=O)c1ccc2cc(S(=O)(=O)Nc3ccc(Br)cc3)ccc2c1 | MDCK | neutral red | 48 h | 95.8 µM |
| Cc1ncsc1-c1ccc(CNC(=O)[C@@H]2C[C@@H](O)CN2C(=O)[C@@H](NC(=O)C2(F)CC2)C(C)(C)C)c(OCCOc2ccc(CN3CCN(c4cc(-c5ccccc5O)nnc4N)CC3)cc2)c1 | VCaP | ATP luminescence | 7 days | 0.0246 µM |
| COc1cccc2c1C(=O)c1c(O)c3c(c(O)c1C2=O)C[C@@](O)(C(=O)CO)C[C@@H]3O[C@H]1C[C@H](N)[C@H](O)[C@H](C)O1 | MDCK | neutral red | 48 h | 70 µM |
| Cc1ccc(S(=O)(=O)n2cc(/C=N/NC(=O)c3ccc([N+](=O)[O-])cc3)c3ccccc32)cc1 | MCF-10A | MTT | 48 h | > 50 µM |
| O=C1C(=O)N(CCn2ncc3c(=O)[nH]cnc32)c2ccccc21 | BALB/3T3 clone A31 | SRB | 72 h | 23.1 µg/mL |
| CC(C)[C@@H]1NC(=O)/C(=C/c2cnc[nH]2)NC1=O | NCI-H446 | SRB |  | > 15 µM |
| Cc1ccc(S(=O)(=O)n2cc(/C=N/NC(=O)c3cccc(Cl)c3)c3ccccc32)cc1 | MCF-10A | MTT | 48 h | > 50 µM |
| COc1ccc(NS(=O)(=O)c2ccc3cc(C(C)=O)ccc3c2)cc1 | MDCK | neutral red | 48 h | 18.2 µM |
| NC(=S)N/N=C1\C(=O)N(CCn2ncc3c(=O)[nH]cnc32)c2ccc(Cl)cc21 | BALB/3T3 clone A31 | SRB | 72 h | 14.3 µg/mL |
| C/C(=C\C(=O)N[C@H](C(=O)N1CCC[C@H]1C(=O)N(c1ccccc1)c1ccc(I)cc1)C(C)(C)C)c1ccc(OP(=O)(O)O)cc1 | JHH7 | CCK-8 |  | 7.19 µM |
